Results: ChEMBL document CHEMBL1126841, “Synthesis and structure-activity relationships of 1-acyl-4-((2-methyl-3-pyridyl)cyanomethyl)piperazines as PAF antagonists” (J Med Chem, 1993)

Assays:
Oryctolagus cuniculus [1] = organism: Oryctolagus cuniculus; experiment: In vitro inhibition of PAF-induced platelet aggregation in male rabbits
[2] = Inhibition of PAF-induced platelet aggregation
[3] = biological target: Platelet-activating factor receptor (Mus musculus) (UniProt Q62035); experiment: Dose required to inhibit PAF-induced mortality by 50% in mice; format: functional; conditions: Mus sp.
Platelet-activating factor receptor (Mus musculus), sequence (Q62035 whole entry): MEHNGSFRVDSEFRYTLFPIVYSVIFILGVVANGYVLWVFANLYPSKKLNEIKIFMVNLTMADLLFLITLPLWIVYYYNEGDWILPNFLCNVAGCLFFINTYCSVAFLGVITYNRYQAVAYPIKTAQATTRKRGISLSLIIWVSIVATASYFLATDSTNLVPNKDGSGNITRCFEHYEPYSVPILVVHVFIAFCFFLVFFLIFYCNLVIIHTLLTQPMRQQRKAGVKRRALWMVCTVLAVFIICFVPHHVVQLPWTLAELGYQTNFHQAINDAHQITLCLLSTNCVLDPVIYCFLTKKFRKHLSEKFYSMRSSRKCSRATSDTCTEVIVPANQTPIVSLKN
Summary of the method: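 Male Swiss mice (22-26 g), groups of 10; test compound given po (20 mL/kg), controls 1% Tween 80. 60 min later, C18-PAF 100 µg/kg plus propanolol 1 mg/kg injected into a lateral tail vein. Mortality scored 2 h after PAF; % inhibition vs controls. ID50 from linear regression of one curve, ≥4 points. Initial dose 3 mg/kg; further doses only if >50% inhibition.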

Mus musculus [4] = experiment: Tested for dose required to inhibit endotoxin-induced mortality by 50 % when administered perorally in endotoxin-induced mortality (EIM) mice; format: functional; conditions: po, read-out: ID50 (the source's name)
Summary of the method: (§1)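 Groups of 10 male Swiss mice (22-26 g) were dosed iv (saline vehicle) 5 min or po (1% Tween 80 vehicle) 30 min before tail-vein injection of E. coli 0111:B4 endotoxin, 20 mg/kg. Mortality was scored at 7 days versus vehicle controls. ID50 was obtained by linear regression of a single curve of at least four points.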

[5] = biological target: Platelet-activating factor receptor (Rattus norvegicus) (UniProt P46002); experiment: Intravenous dose required to reduce the arterial blood pressure caused by PAF by 50% in rats; format: functional
Platelet-activating factor receptor (Rattus norvegicus), sequence (P46002 whole entry): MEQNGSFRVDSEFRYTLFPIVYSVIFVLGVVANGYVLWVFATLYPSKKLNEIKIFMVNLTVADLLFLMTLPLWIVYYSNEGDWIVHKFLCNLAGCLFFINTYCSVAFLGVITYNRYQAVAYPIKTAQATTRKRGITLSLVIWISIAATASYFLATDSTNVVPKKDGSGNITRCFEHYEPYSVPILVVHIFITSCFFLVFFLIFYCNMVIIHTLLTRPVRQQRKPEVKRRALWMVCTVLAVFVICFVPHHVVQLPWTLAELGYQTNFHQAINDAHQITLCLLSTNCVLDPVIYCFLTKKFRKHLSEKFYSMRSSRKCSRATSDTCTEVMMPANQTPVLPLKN
Summary of the method: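 Male Sprague-Dawley rats (180-220 g) under pentobarbital anesthesia (50 mg/kg ip); carotid blood pressure recorded. Compound in saline given iv (femoral vein) 3 min before PAF 0.5 µg/kg iv; controls got vehicle. % inhibition of hypotension vs controls. ID50 from linear regression of one curve, ≥4 doses, each the mean of ≥2 independent experiments.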

Mus musculus [6] = experiment: Tested for dose required to inhibit endotoxin-induced mortality by 50 % when administered intravenously in endotoxin-induced mortality (EIM) mice; format: functional; conditions: iv, read-out: ID50 (the source's name)
Summary of the method: as §1

Mus musculus [7] = experiment: Tested for dose required to inhibit antigen-induced mortality by 50 % when administered intravenously in active anaphylactic shock (AAS) mice.; format: functional; conditions: iv, read-out: ID50 (the source's name)
Summary of the method: (§2)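 Male Swiss mice (30 g, groups of 10) were sensitized by ip injection of 1 mL saline containing 1 mg bovine serum albumin, then challenged with BSA. Compound was given iv 5 min or po 30 min before challenge. Survival was recorded 60 min after BSA. ID50 (dose inhibiting mortality by 50%) was obtained by linear regression of a single curve of at least four points.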

Mus musculus [8] = experiment: Tested for dose required to inhibit antigen-induced mortality by 50 % when administered perorally in active anaphylactic shock (AAS) mice.; format: functional; conditions: po, read-out: ID50 (the source's name)
Summary of the method: as §2

Rattus norvegicus [9] = experiment: Tested for dose required to inhibit endotoxin-induced mortality by 50 % when administered intravenously in endotoxin-induced mortality (EIM) in rats; format: functional; conditions: iv, read-out: ID50 (the source's name)
Summary of the method: as §1, with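 “Sprague-Dawley rats (150-175” for “Swiss mice (22-26”, “0127:B8” for “0111:B4”, “5” for “20”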

Rattus norvegicus [10] = experiment: Tested for dose required to inhibit endotoxin-induced mortality by 50 % when administered perorally in endotoxin-induced mortality (EIM) in rats; format: functional; conditions: po, read-out: ID50 (the source's name)
Summary of the method: as §1, with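 “Sprague-Dawley rats (150-175” for “Swiss mice (22-26”, “0127:B8” for “0111:B4”, “5” for “20”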

Oryctolagus cuniculus [11] = organism: Oryctolagus cuniculus; experiment: In vitro inhibition of PAF-induced platelet aggregation in male rabbits; format: functional
Summary of the method: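 Platelet-rich plasma from blood spun 250 g, 10 min, 4 °C, diluted with platelet-poor plasma (3000 g, 10 min) to 3.5 × 10^5 platelets/mm3. Aggregation induced with C18-PAF 1.5 × 10^-8 M and read on a dual-channel aggregometer. IC50 as 50% inhibition of maximal aggregation, by linear regression of one curve, ≥4 points, each the mean of 1-3 independent experiments.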

Mus musculus [12] = experiment: Tested for dose required to inhibit antigen-induced mortality by 50 % when administered perorally in active anaphylactic shock (AAS) mice; format: functional; conditions: po, read-out: ID50 (the source's name)
Summary of the method: as §2

Rattus norvegicus [13] = experiment: Tested for dose required to inhibit endotoxin-induced mortality by 50 % when administered intravenously in endotoxin-induced mortality (EIM) rats; format: functional; conditions: iv, read-out: ID50 (the source's name)
Summary of the method: as §1, with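 “Sprague-Dawley rats (150-175” for “Swiss mice (22-26”, “0127:B8” for “0111:B4”, “5” for “20”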

Rattus norvegicus [14] = experiment: Tested for dose required to inhibit endotoxin-induced mortality by 50 % when administered perorally in endotoxin-induced mortality (EIM) rats; format: functional; conditions: po, read-out: ID50 (the source's name)
Summary of the method: as §1, with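 “Sprague-Dawley rats (150-175” for “Swiss mice (22-26”, “0127:B8” for “0111:B4”, “5” for “20”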

Mus musculus [15] = experiment: Tested for dose required to inhibit antigen-induced mortality by 50 % when administered intravenously in active anaphylactic shock (AAS) mice; format: functional; conditions: iv, read-out: ID50 (the source's name)
Summary of the method: as §2

Row | SMILES | ID50 [3] | ID50 [5] | other results
1 | N#CC(c1cccnc1)N1CCN(C(=O)CC(O)(c2ccccc2)c2ccccc2)CC1 (stereo not drawn) |  |  | IC50 (Oryctolagus cuniculus [1]): 21 nM
2 | N#CC(c1cccnc1)N1CCN(C(=O)CC(c2ccccc2)c2ccccc2)CC1 (stereo not drawn) |  |  | IC50 [2]: 20 nM
3 | Cc1ncccc1C(C#N)N1CCN(C(=O)CNC(c2ccccc2)c2ccccc2)CC1 (stereo not drawn) | 0.3 mg/kg | 0.021 mg/kg | ED50 (Mus musculus [4]): 9 mg/kg; ED50 (Mus musculus [6]): 1.4 mg/kg; ED50 (Mus musculus [7]): 0.51 mg/kg; ED50 (Mus musculus [8]): 2.7 mg/kg; ED50 (Rattus norvegicus [9]): 0.28 mg/kg; ED50 (Rattus norvegicus [10]): 1.4 mg/kg
4 | N#CC(c1cccnc1)N1CCN(C(=O)CCNC(c2ccccc2)c2ccccc2)CC1 (stereo not drawn) |  |  | IC50 [2]: 53 nM
5 | Cc1ncccc1C(C#N)N1CCN(C(=O)CC(c2ccccc2)N2C(=O)CCC2=O)CC1 (stereo not drawn) | 0.71 mg/kg | 0.042 mg/kg | IC50 (Oryctolagus cuniculus [11]): 69 nM
6 | N#CC(c1cccnc1)N1CCN(C(=O)C=C(c2ccccc2)c2ccccc2)CC1 (stereo not drawn) |  |  | IC50 (Oryctolagus cuniculus [1]): 10 nM
7 | Cc1nnc2n1-c1sc(CCC(=O)N3CCOCC3)cc1C(c1ccccc1Cl)=NC2 [APAFANT] |  |  | ED50 (Mus musculus [12]): 0.8 mg/kg; ED50 (Mus musculus [4]): 13.2 mg/kg; ED50 (Mus musculus [6]): 1.7 mg/kg; ED50 (Rattus norvegicus [13]): 0.47 mg/kg; ED50 (Rattus norvegicus [14]): 1.4 mg/kg; ED50 (Mus musculus [15]): 1.7 mg/kg
8 | COC(=O)NC(CC(=O)N1CCN(C(C#N)c2cccnc2C)CC1)c1ccccc1 (stereo not drawn) | 0.044 mg/kg | 0.015 mg/kg | ED50 (Mus musculus [12]): 2.7 mg/kg; ED50 (Mus musculus [4]): 7.5 mg/kg; ED50 (Mus musculus [6]): 1.7 mg/kg; ED50 (Rattus norvegicus [13]): 0.11 mg/kg; ED50 (Rattus norvegicus [14]): 1 mg/kg; ED50 (Mus musculus [15]): 0.19 mg/kg
9 | Cc1ncccc1C(C#N)N1CCN(C(=O)CSC(c2ccccc2)c2ccccc2)CC1 (stereo not drawn) | > 3 mg/kg | 0.058 mg/kg | 
10 | Cc1ncccc1C(C#N)N1CCN(C(=O)CC(NCc2ccccc2)c2ccccc2)CC1 (stereo not drawn) | 1.2 mg/kg | 0.035 mg/kg | 
11 | Cc1ncccc1C(C#N)N1CCN(C(=O)CC(Nc2ccccc2)c2ccccc2)CC1 (stereo not drawn) | 0.27 mg/kg | 0.042 mg/kg | 
12 | N#CC(c1cccnc1)N1CCN(C(=O)CNC(c2ccccc2)c2ccccc2)CC1 (stereo not drawn) | 5.9 mg/kg | 0.023 mg/kg | IC50 [2]: 9.1 nM
13 | Cc1ncccc1C(C#N)N1CCN(C(=O)CC(c2ccccc2)N(C)Cc2ccccc2)CC1 (stereo not drawn) | > 3 mg/kg | 0.024 mg/kg | 
14 | Cc1ncccc1C(C#N)N1CCN(C(=O)CC(C)(O)c2ccccc2)CC1 (stereo not drawn) | > 3 mg/kg | 0.029 mg/kg | 
15 | COC(=O)N(Cc1ccccc1)C(CC(=O)N1CCN(C(C#N)c2cccnc2C)CC1)c1ccccc1 (stereo not drawn) | 3 mg/kg | 0.066 mg/kg | 
16 | Cc1ncccc1C(C#N)N1CCN(C(=O)CC(O)(c2ccccc2)c2cccnc2)CC1 (stereo not drawn) | 1 mg/kg | 0.042 mg/kg | 
17 | Cc1ncccc1C(C#N)N1CCN(C(=O)CC(C)c2ccccc2)CC1 (stereo not drawn) | > 3 mg/kg | 0.039 mg/kg | 
